In ChEMBL document CHEMBL4414663, “Pyrazole-4-Carboxamide (YW2065): A Therapeutic Candidate for Colorectal Cancer via Dual Activities of Wnt/β-Catenin Signaling Inhibition and AMP-Activated Protein Kinase (AMPK) Activation” (J Med Chem, 2019):
Calls of active or inactive are those of the source. The calls are words filed in the database; no cut-off is given here.

Assays:
[1] = Inhibition of Wnt/beta-Catenin signaling (unknown origin) expressed in recombinant human Wnt-3a-induced Wnt-HEK293 cells incubated for 24 hrs by luciferase reporter gene assay; assay type: cell-based
In short: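 Stably transfected Wnt-HEK293 cells, 2000/well in DMEM + 10% FBS, incubated overnight at 37 °C. Compounds pin-transferred, then recombinant human Wnt-3a added (200 ng/mL stock); unstimulated control wells received medium. After 24 h at 37 °C, ONE-Glo luminescence read after 30 min at room temperature; CellTiter-Fluor viability read in parallel. IC50 reported as mean ± SD of three independent experiments.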

SW480 [2] = experiment: Growth inhibition of human SW480 cells by Cell-titer-fluor reagent based assay; assay type: functional
Homo sapiens [3] = organism: Homo sapiens; experiment: Inhibition of Wnt/beta-Catenin signaling (unknown origin) expressed in recombinant human Wnt-3a-induced Wnt-HEK293 cells assessed as increase in beta-catenin degradation at 1 uM by Western blot analysis; assay type: cell-based
SW480 [4] = experiment: Growth inhibition of human SW480 cells at 50 uM by Cell-titer-fluor reagent based assay relative to control; assay type: functional; conditions: read-out: GI
Homo sapiens [5] = organism: Homo sapiens; experiment: Potency index, ratio of IC50 for pyrvinium to test compound for inhibition of Wnt/beta-Catenin signaling (unknown origin) expressed in recombinant human Wnt-3a-induced Wnt-HEK293 cells incubated for 24 hrs by luciferase reporter gene assay; assay type: cell-based
Homo sapiens [6] = organism: Homo sapiens; experiment: Potency index, ratio of IC50 for XAV939 to test compound for inhibition of Wnt/beta-Catenin signaling (unknown origin) expressed in recombinant human Wnt-3a-induced Wnt-HEK293 cells incubated for 24 hrs by luciferase reporter gene assay; assay type: cell-based
[7] = molecular target: AMP-activated protein kinase, AMPK (Homo sapiens) (UniProt P54646+O43741+P54619+Q9UGJ0+Q9Y478+Q13131+Q9UGI9); experiment: Activation of AMPK in HEK293 cells over-expressing Axin-1 assessed as increase in AMPK phosphorylation at T172 residue at 10 uM incubated for 24 hrs by Western blot analysis; assay type: cell-based

IC50 [1] | GI50 (SW480 [2]) | SMILES | inhibition of growth at 50 µM (SW480 [4]) | other results
260 nM |  | O=C(Nc1ccc2ccccc2n1)c1nn(-c2ccccc2)c2c1CCCC2 |  | 
> 1000 nM |  | CCc1ccccc1-n1ncc(C(=O)Nc2ccc3ccccc3c2)c1C |  | 
67 nM |  | CCc1ccccc1-n1nc(C(=O)Nc2ccc3ccccc3n2)cc1C |  | 
637 nM |  | Cc1cc(C(=O)Nc2ccc3ccccc3n2)nn1-c1ccccc1 |  | 
29 nM |  | O=C(Nc1ccc2ccccc2n1)c1cnn(-c2ccccc2)c1Cl |  | 
250 nM |  | Cc1ccccc1-n1nc(C(=O)Nc2ccc3ccccc3n2)cc1C |  | 
140 nM |  | O=C(Nc1ccc2ccccc2n1)c1nn(-c2ccccc2)c2c1CCC2 |  | 
380 nM |  | CCc1ccccc1-n1ncc(C(=O)Nc2cccc(C)n2)c1C |  | 
1.2 nM | 9700 nM | CCc1ccccc1-n1ncc(C(=O)Nc2ccc3ccccc3n2)c1C | > 50% | 
2.2 nM | 23900 nM | Cc1c(C(=O)Nc2ccc3ccccc3n2)cnn1-c1ccccc1 | > 50% | Ratio IC50 (Homo sapiens [5]): > 300; Ratio IC50 (Homo sapiens [6]): > 200
15 nM | 17300 nM | CC(C)c1c(C(=O)Nc2ccc3ccccc3n2)cnn1-c1ccccc1 | > 50% | 
2.2 nM |  | Cc1cccnc1-n1ncc(C(=O)Nc2ccc3ccccc3n2)c1C |  | 
1.6 nM |  | Cc1c(C(=O)Nc2ccc3ccccc3n2)cnn1-c1c(F)cccc1F |  | 
1.7 nM |  | CCc1c(C(=O)Nc2ccc3ccccc3n2)cnn1-c1ccccc1 |  | 

The remaining lines, values behind:

SMILES | IC50 [1] | GI50 (SW480 [2]) | inhibition of growth at 50 µM (SW480 [4]) | other results
CCc1ccccc1-n1ncc(C(=O)Nc2cc3ccccc3cn2)c1C | > 1000 nM |  |  | 
Oc1nc(-c2ccc(C(F)(F)F)cc2)nc2c1CSCC2 | 450 nM | > 50000 nM |  | 
Cc1c(C(=O)Nc2ccc3ccccc3n2)cnn1-c1ccc(F)cc1F | 16 nM |  |  | 
Cc1cc(/C=C/c2ccc3cc(N(C)C)ccc3[n+]2C)c(C)n1-c1ccccc1 [PYRVINIUM] | 750 nM | 3700 nM |  | inhibition (Homo sapiens [3]): Active
Cc1c(C(=O)Nc2ccc3ccccc3n2)cnn1-c1cccc(Cl)c1F | 14 nM | 9000 nM | > 50% | 
Cc1ccc(C)c(-n2ncc(C(=O)Nc3ccc4ccccc4n3)c2C)c1 | 14 nM | 24600 nM | > 50% | 
Cc1cccc(C)c1-n1ncc(C(=O)Nc2ccc3ccccc3n2)c1C | 26 nM | 7200 nM | > 50% | 
CN(C)c1c(C(=O)Nc2ccc3ccccc3n2)cnn1-c1ccccc1 | 6 nM |  |  | 
Cc1c(C(=O)Nc2ccc3ccccc3n2)cnn1-c1c(F)cccc1Br | 3.2 nM | 3900 nM | > 50% | 
Cc1c(C(=O)Nc2ccc3ccccc3n2)cnn1-c1ccccc1F | 0.92 nM | 33300 nM | > 50% | 
O=C(Nc1ccc2ccccc2n1)c1cnn(-c2ccccc2)c1Br | 3.7 nM |  |  | 
Cc1ccccc1-n1nnc(C(=O)Nc2ccc3ccccc3n2)c1C |  |  |  | Activity [7]: Active; inhibition (Homo sapiens [3]): Active
